This is a sample that favours compounds with a hit; in the whole collection about 1.7% have one here.
PP5 inh – PP5 (human) phosphatase inhibition; purified PP5c, OMFP substrate fluorescence; inhibition, % at 6.7 µM; actives 0.18% (n = 320,000); P53041; AID 1987;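 active = inhibition above the campaign's mean inhibition across all tested compounds plus 3 SD, cut at about 9.5% in these data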;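 note: 0% = DMSO only and 100% = 100 µM cantharidin control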
EBNA-1 inh – blocks EBNA-1 binding to DNA. inhibition, % at 14.8 µM. EBNA-1 DNA binding, fluorescence polarization. actives 0.34% (n = 300,000); in the data active = inhibition above about 28%
ZTA counter – counter-screen for EBNA-1 inhibitors: inhibitors of Epstein-Barr virus ZTA; P03206; ZTA-DNA binding, fluorescence polarization; inhibition, % at 11 µM; actives 0.15% (n = 320,000); in the data active = inhibition above about 33%
Target sequence (P03206 whole entry, looked up): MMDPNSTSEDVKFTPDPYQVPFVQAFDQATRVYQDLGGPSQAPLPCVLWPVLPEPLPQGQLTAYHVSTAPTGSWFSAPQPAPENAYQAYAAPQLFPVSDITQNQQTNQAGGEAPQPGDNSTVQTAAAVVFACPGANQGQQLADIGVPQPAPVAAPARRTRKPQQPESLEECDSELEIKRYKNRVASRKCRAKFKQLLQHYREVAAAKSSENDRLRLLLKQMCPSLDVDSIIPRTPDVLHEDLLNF
core dimer inh – HCV core protein dimerization inhibition | inhibition, % at 5 µM | actives 0.33% (n = 300,000) | AID 1899 | TR-FRET GST/Flag-core106 dimerization, 1536-well;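 active = inhibition above the mean of all tested compounds plus 3 SD, set per screening campaign, cut at about 45% in these data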
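Assay system: Tagged HCV core106 pair (GST and Flag) | Buffer or medium: KF-containing HEPES buffer, pH 7.45, DTT, CHAPS, BSA | Also added: Eu donor and XL665 acceptor anti-tag antibodies | Dosing: One concentration, 5 µM, in 0.5% DMSO | Timing: 4 h at 22.5 °C | Technique: TR-FRET 671 and 617 nm emission | Repeats: Singlicate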
PP1 counter – PP1-alpha (human) inhibition in PP5 counter-screen; purified PP1alpha, OMFP fluorescence; actives 0.9% (n = 320,000); P62136; inhibition, % at 6.7 µM;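 active = inhibition above the mean inhibition of all tested compounds plus 3 SD, computed separately for each screening campaign, cut at about 15% in these data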
Target sequence (P62136 whole entry, looked up): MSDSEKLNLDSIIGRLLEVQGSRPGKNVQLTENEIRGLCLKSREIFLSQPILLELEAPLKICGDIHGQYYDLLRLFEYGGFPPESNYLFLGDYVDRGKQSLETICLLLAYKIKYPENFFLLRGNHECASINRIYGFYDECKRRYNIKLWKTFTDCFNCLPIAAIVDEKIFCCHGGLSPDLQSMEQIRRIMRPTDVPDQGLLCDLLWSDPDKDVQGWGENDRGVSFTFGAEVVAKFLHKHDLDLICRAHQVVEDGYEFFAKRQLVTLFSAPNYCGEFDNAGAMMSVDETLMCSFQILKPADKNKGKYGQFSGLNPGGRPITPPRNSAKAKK
ZTA inh confirm – EBV ZTA DNA binding inhibition, confirmation. shares compounds with ZTA counter. Zta-ZRE DNA binding, fluorescence polarization. inhibition, % at 11.1 µM. actives 30% (n = 320). AID 2361;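 active = mean inhibition across triplicate runs above the hit threshold derived for the original primary screen, cut at about 33% in these data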;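 note: 0% = Zta with DMSO and 100% = wells lacking Zta protein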
EBNA1 counter – blocks EBNA-1 DNA binding in ZTA counter-screen. shares compounds with ZTA counter. fluorescence polarization. inhibition, % at 14.8 µM. 320 tested, under 10 active. AID 2362; call rule not given here
PP1 inh confirm – confirmation of human PP1 phosphatase inhibitors; shares compounds with PP1 counter; purified PP1alpha, OMFP substrate fluorescence; inhibition, % at 6.7 µM; actives 52% (n = 1,900); AID 2358;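 active = mean PP1 inhibition above a set limit taken from the earlier primary screen, cut at about 15% in these data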
PP5 inh counter – PP5 phosphatase inhibition, counter-screen for PP1 inhibitors | shares compounds with PP1 counter | purified PP5c, OMFP fluorescence | inhibition, % at 6.7 µM | actives 4% (n = 1,900);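 active = mean PP5 inhibition over triplicate wells above about 9.5% taken from the earlier PP1 screen, limit read from the data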
* = called active by the depositor; / = not tested or not shown; ! = a repeat was not active.

SMILES	PP5 inh	EBNA-1 inh	ZTA counter	core dimer inh	PP1 counter	ZTA inh confirm	EBNA1 counter	others
C#CCOCCOCCOCCNc1nc(N2CCN(C(=O)[C@H]([C@@H](C)CC)n3cc([C@@H](N)CO)nn3)CC2)nc(N2CCN(C(=O)[C@H](CCCCN)n3cc([C@@H](N)CC(C)C)nn3)CC2)n1	1	-2	1	8	6	/	/
C/C(=N\NC(=S)NCCc1ccccc1)c1ccc(C#N)cc1	0	14	38*	1	-1	5	23
Cc1ccc(S(=O)(=O)N(C)c2ccccc2C(=O)N2CCCC2)cc1	1	-9	155*	-6	-3	-9	-15
COC(=O)c1ccc(C2C(C(=O)c3cc4ccccc4o3)=C(O)C(=O)N2CCCN(C)C)cc1 (stereo not given)	4	-12	-8	-1	0	/	/
CCC(=O)Nc1cccc(-c2nnc(-c3ccccc3)o2)c1	-1	4	6	-2	-3	/	/
Cc1ccc(O)c(CNCCNCc2cc(C)ccc2O)c1	1	5	46*	-5	0	9	-8
CCN1CCN(Cc2ccc(NC(=O)c3ccc(C)c(NC(=O)C(=O)c4c[nH]c5ccccc45)c3)cc2C(F)(F)F)CC1	6	12	40*!	-24	15	32	-7
CC(=O)NC(CCS(C)(=O)=O)C(=O)Nc1ccc(Cl)c(Cl)c1 (stereo not given)	2	20	36*	-4	7	0	-5
CN(c1ccccc1C(=O)N1CCCC1)S(C)(=O)=O	3	-9	-1	-1	-5	/	/
N/C(=N\OC(=O)COc1ccc(Br)cc1Cl)c1ccccn1	3	-13	74*	-2	2	6	-10
O=C(CSc1ccc2c(c1)OCCO2)NC(=O)Cc1ccccc1	-1	-8	-1	4	-1	/	/
CCOc1ccc(NC(=O)CN(C)C(=O)c2cc(C)on2)cc1OCC	1	3	-17	-3	-2	/	/
COc1cccc(CNCCc2c[nH]c3ccccc23)c1OCc1ccc(F)cc1	2	6	-4	-2	0	/	/
COc1ccc(Cn2c(N)c(S(=O)(=O)c3cccs3)c3nc4ccccc4nc32)cc1	1	22	35*	24	-4	6	5
COCCCn1c(-c2ccc(OC)cc2)nc2c1c(=O)[nH]c(=O)n2Cc1ccccc1	1	-5	-13	11	5	/	/
C#CCOCCOCCOCCNc1nc(N2CCN(C(=O)CCCCCCCCCCNC(=O)[C@@H](CCSC)n3cc(CCO)nn3)CC2)nc(N2CCN(C(=O)CCCCCCCCCCNC(=O)[C@H]([C@@H](C)CC)n3cc(CCCCN=C(N)N)nn3)CC2)n1	3	10	121*	-1	55*	59*	-4	PP1 inh confirm=49*;PP5 inh counter=0
CC(=O)C1=C(C)Nc2ncnn2C1c1ccc(Br)cc1 (stereo not given)	-2	-1	4	8	-5	/	/
CCOC(=O)Cc1csc(NC(=O)COc2ccccc2OCC)n1	2	-9	48*	-1	1	-4	-10
CCN(CC)C(=O)c1cccc(NC(=O)c2ccccc2OCc2c(C)noc2C)c1	0	/	0	/	-1	/	/
COc1ccc(C2=NN(C(C#N)c3ccc(OC)cc3)C(c3ccccc3)C2)cc1 (stereo not given)	0	5	35*	0	-1	-5	-8
CC(C)Oc1ccc(CCNC(=O)CC2C(=O)NCCN2C)cc1 (stereo not given)	-1	-15	52*	0	0	10	5
O=C(N/N=C\c1ccc(COc2ccc([N+](=O)[O-])cc2)o1)c1ccc(Cl)cc1	-1	-1	20	7	7	/	/
C#CCOCCOCCOCCNc1nc(N2CCN(C(=O)CCCCCCCCCCNC(=O)Cn3cc(CCCCCN)nn3)CC2)nc(N2CCN(C(=O)CCCCCCCCCCNC(=O)[C@H](CO)n3cc(CCCCCN)nn3)CC2)n1	0	6	50*	-13	35*	36*	-9	PP1 inh confirm=15;PP5 inh counter=-2
CCOC(=O)C1=C(c2ccccc2)Nc2ncnn2C1c1ccc(C(=O)O)cc1 (stereo not given)	-3	-1	-19	-2	-4	/	/
CCOC(=O)C1(C/C(C)=N/NC(N)=O)CC(C)OC1=O (stereo not given)	-1	-6	-14	-5	-2	/	/
SMILES	PP5 inh	EBNA-1 inh	ZTA counter	core dimer inh	PP1 counter	ZTA inh confirm	EBNA1 counter	others
Oc1ccc(N2CCN(Cc3cc4c(cc3Br)OCCO4)CC2)cc1	1	0	4	8	0	/	/
CC(C(=O)N1CCCC1)N(C)CC(=O)Nc1cccc(F)c1 (stereo not given)	0	/	-5	/	-1	/	/
C#CCOCCOCCOCCNc1nc(N2CCN(C(=O)CCCCCCCCCCNC(=O)Cn3cc(CCCCCN)nn3)CC2)nc(N2CCN(C(=O)CCCCCCCCCCNC(=O)[C@H]([C@@H](C)CC)n3cc(CCCCCN)nn3)CC2)n1	3	4	83*	16	46*	35*	-5	PP1 inh confirm=35*;PP5 inh counter=-1
Cc1[nH]c2ccccc2c1Cc1nnc(SCCC#N)o1	3	-7	-7	0	0	/	/
CCC(C(=O)O)n1cnc2scc(-c3ccc(C)c(C)c3)c2c1=O (stereo not given)	2	1	117*	8	-2	6	13
O=C(O)CC(C(=O)O)N1C(=O)/C(=C/c2ccc(-c3nc4ccccc4s3)o2)SC1=S (stereo not given)	2	21	59*	8	11	64*	-3
NC(=O)C1CCCN(CC(=O)Nc2cc(S(=O)(=O)N3CCOCC3)ccc2N2CCCC2)C1 (stereo not given)	-2	/	18	/	-2	/	/
COc1ccc(NC(=O)[C@@H](NC(=O)c2ccccc2F)C(C)C)cc1S(=O)(=O)N1CCOCC1	0	11	1	-12	0	/	/
CCOC(=O)C1(Cc2cccc(OC)c2)CCN(CC=C(C)C)CC1	1	-1	95*	-5	-1	-2	-5
COc1cc(CNCCc2c[nH]c3ccccc23)ccc1OCc1ccc(F)cc1	2	9	35*	-3	5	13	-5
